The record followed here is ChEMBL document CHEMBL1157559, “Synthesis and biological evaluation of novel pyrazolyl-2,4-thiazolidinediones as anti-inflammatory and neuroprotective agents” (Bioorg Med Chem, 2010).

Usually inhibition stands for the relative decrease from the control value, in per cent. What is called inhibition in vivo is the drop in the measured response relative to a control, in per cent. The ED50 is the midpoint of the dose-response relation. For orientation: EC50 means the midpoint of the concentration-response curve. Broadly, the IC50 is the concentration that gives 50% inhibition.

Activity calls are given as the source filed them. The calls are words filed in the database; no cut-off is given here.

For data set [1], the system named is SH-SY5Y. Put plainly: Neuroprotective activity in human SH-SY5Y cells assessed as inhibition of LPS, IFN-gamma-stimulated THP1 cellular supernatant-induced cytotoxicity after 72 hrs by LDH assay. The format is functional, cell-based. Summed up:
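SH-SY5Y cells plated 24 h, then medium replaced with supernatant from THP-1 cells stimulated with LPS + IFN-γ for 48 h. Compound added directly to the SH-SY5Y cells at the time of transfer. Cell death measured by LDH release after 72 h; 4–6 independent experiments.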

The subject of data set [2] is SH-SY5Y. Put plainly: Neuroprotective activity in human SH-SY5Y cells assessed as inhibition of H2O2-induced cytotoxicity after 72 hrs by LDH assay. Format: functional, cell-based. Summed up:
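SH-SY5Y cells plated in DMEM-F12 with 5% FBS. After 24 h, medium replaced with medium containing H2O2 (500 µM in methods, 250 µM in figure legend), and compound added directly at that time. Cell death measured by LDH release 72 h later.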

For data set [3], the system named is Rattus norvegicus. Put plainly: Antiinflammatory activity in Wistar albino rat acute inflammatory model assessed as inhibition of formalin-induced paw edema at 20 mg/kg, po administered 1 hr before formalin challenge measured after 1 hr by plethysmometer relative to control. The format is functional. On the set-up: scale not given: the % may be the effect or the level left. Summed up: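 Male Wistar rats, 180–200 g, groups of five. Test compound 20 mg/kg po; 1 h later 0.1 mL 2% formalin injected subplantar into left hind paw under light ether anesthesia. Paw volume by water plethysmometer at 0 and 1, 2, 3, 4 h after formalin. % inhibition = (Vt−V0)control minus (Vt−V0)treated, divided by (Vt−V0)control ×100. Mean ± SEM, ANOVA with Student–Newman–Keuls.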

Data set [4] deals with Rattus norvegicus. Put plainly: Antiinflammatory activity in Wistar albino rat sub-acute inflammatory model assessed as inhibition of turpentine oil-induced granuloma pouch exudate volume at 20 mg/kg, po 1 hr before turpentine oil challenge for 7 days assessed measured on day 8. Format: functional. The procedure, abridged: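 Male rats 120–150 g, five per group. Subcutaneous dorsal pouch made under ether with 2 mL air, then 0.5 mL turpentine oil injected. Compound 20 mg/kg po 1 h before turpentine, then daily for seven days. On day 8 exudate drawn by syringe under anesthesia and volume measured. % inhibition = (Vcontrol − Vtreated)/Vcontrol ×100.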

Data set [5] deals with Rattus norvegicus. Put plainly: Gastrointestinal toxicity in Wistar albino rat assessed as hyperemia at 100 mg/kg/day, po administered twice daily for 3 days. To be noted: in vivo, 72 h. The format is organism-based. Also on record: route oral. The procedure, abridged: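 Male rats 180–200 g, groups of five, fasted 12 h with water available. Compounds given orally as two equal doses at 0 and 12 h, 100 mg/kg per day, for three successive days; vehicle control 1% gum acacia. Rats killed 6 h after last dose. Stomach opened along greater curvature, washed with cold saline and inspected under 3× lens for hyperemia, hemorrhage, erosions or ulcers.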

Data set [6] has as its system Rattus norvegicus. Briefly: Antiinflammatory activity in po dosed Wistar albino rat acute inflammatory model assessed as inhibition of formalin-induced paw edema administered 1 hr before formalin challenge measured after 3 hrs by plethysmometer. Format: functional. The procedure, abridged: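 Rats dosed orally at 5, 10, 20, 40 and 50 mg/kg body weight. Edema volume inhibition measured 3 h after subplantar formalin (2%, 0.1 mL), and ED50 determined from these doses.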

The subject of data set [7] is THP-1. Put plainly: Cytotoxicity against LPS and IFN-gamma-stimulated human THP1 cells after 24 hrs. Format: functional, cell-based. Particulars: THP-1, 24 h. The procedure, abridged:
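THP-1 cells, 24-well, in DMEM-F12 with 5% FBS. Compound or DMSO added 15 min before LPS 0.5 µg/mL plus IFN-γ 150 U/mL. After 24 h, LDH release (fraction of Triton-lysed value, OD 490) and MTT were read. EC50 taken from curves of at least three independent experiments; the lower of the two assay values was reported.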

The test system of data set [8] is THP-1. Briefly: Inhibition of MCP1 release in human THP1 cells after 24 hrs by ELISA. The format is functional, cell-based. The procedure, abridged:
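THP-1 cells pretreated 15 min with compound, then stimulated with LPS 0.5 µg/mL plus IFN-γ 150 U/mL. After 24 h, MCP-1 (ng/mL) measured in cell-free medium by ELISA.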

Data set [9] relates to SH-SY5Y. Put plainly: Antineurotoxicity in human SH-SY5Y cells assessed as inhibition human THP1 cell supernatant-induced cytotoxicity compound pretreated 24 to 48 hrs to THP1 cells measured after 72 hrs of supernatant addition. Format: functional, cell-based. The procedure, abridged: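 THP-1 cells in DMEM-F12 with 5% FBS, pretreated 15 min with compound or DMSO, then stimulated with LPS 0.5 µg/mL plus IFN-γ 150 U/mL for 24 or 48 h. Cell-free supernatant transferred to SH-SY5Y cells plated 24 h earlier. After 72 h, viability by LDH release and MTT. IC50 from curves of at least three independent experiments.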

The target in data set [10] is T1, Prostaglandin G/H synthase 2 (Homo sapiens) (UniProt P35354).
T1 sequence (whole entry): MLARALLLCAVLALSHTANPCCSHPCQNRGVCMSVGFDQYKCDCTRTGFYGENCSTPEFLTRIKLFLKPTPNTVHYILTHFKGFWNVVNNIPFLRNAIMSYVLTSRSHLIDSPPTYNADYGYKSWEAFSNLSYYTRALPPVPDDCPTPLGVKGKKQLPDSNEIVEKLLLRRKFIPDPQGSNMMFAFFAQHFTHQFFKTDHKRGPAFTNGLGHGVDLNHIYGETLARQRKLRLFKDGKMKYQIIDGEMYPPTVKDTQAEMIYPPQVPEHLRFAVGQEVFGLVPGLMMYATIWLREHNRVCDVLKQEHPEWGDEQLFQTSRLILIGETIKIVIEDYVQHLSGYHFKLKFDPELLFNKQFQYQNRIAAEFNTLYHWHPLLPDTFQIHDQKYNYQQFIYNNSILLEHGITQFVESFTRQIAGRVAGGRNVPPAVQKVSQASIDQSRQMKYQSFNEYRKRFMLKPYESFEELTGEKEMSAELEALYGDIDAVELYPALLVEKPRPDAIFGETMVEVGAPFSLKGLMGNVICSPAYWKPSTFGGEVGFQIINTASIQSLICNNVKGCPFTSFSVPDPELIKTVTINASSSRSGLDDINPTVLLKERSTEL
Particulars: at 10 µM.

As for `O=C1NC(=O)/C(=C/c2cn(-c3ccc([N+](=O)[O-])cc3)nc2-c2ccc(Cl)cc2)S1`, the inhibition result in data set [1], in data set [2] and in data set [8] was “inactive” each time. In addition, the figures for the Activity in data set [3] and in data set [5] were 24% and “Non-toxic”, respectively. In data set [4], the inhibition in vivo at 20 mg/kg was 51%. Further, in data set [6], the ED50 is 15.2 mg/kg. The compound also displayed an EC50 in data set [7] of more than 100000 nM. For the same compound, in data set [9], the IC50 was 2000 nM. For the same compound, the inhibition in data set [10] is 19.4%.
